Entries after “also recorded” stand apart in the source; their conditions may differ. Values belong to the substance of their own block, whether it stands above or below them.
Experiments:
TNBC cells = assay: Western blot of cell-cycle, apoptosis and invasion proteins; type: cell-based; details: immunoblot, Figure 4D
tumor tissue [1] = assay: TUNEL assay of tumor tissue; type: in vivo, nude BALB/c mice; details: Figure 6C
Summary of the method: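 Xenograft tumor tissue was fixed in 4% PFA overnight and paraffin-embedded. Apoptotic cells in sections were detected with a FragEL DNA fragmentation kit (TUNEL) and imaged at ×200. Tumors came from test peptide- or scrambled peptide-treated mice.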

MDA-MB-231 cells [2] = assay: MTT cell viability / proliferation, MDA-MB-231; type: cell-based; details: 1 nM–100 μM, 24, 48 or 72 h, 0.04% FBS, Figure 3A
Summary of the method: (§1)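 Log-phase cells (DMEM, 10% FBS) are seeded at 5 × 10^3 cells/well for 24 h, then starved 12 h in 0.04% FBS medium. Serially diluted test peptide or scrambled peptide is added in the same medium. Viability is read by MTT at 24, 48 and 72 h. Mean ± SD of three independent experiments; one-way ANOVA versus 0 μM at each time.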

T47D cells = assay: MTT cell viability / proliferation, T47D; type: cell-based; details: 1 nM–100 μM, 24, 48 or 72 h, 0.04% FBS, Figure 3A
Summary of the method: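 T47D cells were maintained in RPMI with 10% FBS. Log-phase cells were seeded at 5 × 10^3 cells/well for 24 h, then starved in 0.04% FBS medium for 12 h. Serial dilutions of test peptide or scrambled peptide in 0.04% FBS medium were added for 24, 48 and 72 h before MTT read-out. Three independent experiments, mean ± SD. One-way ANOVA versus 0 μM at each time point.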

HEK293 pcDNA cells = assay: Calcium mobilization assay, HEK293 pcDNA cells; type: cell-based; details: Fluo-4 NW, Figure 2D
Summary of the method: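 Stably transfected HEK293 cells carrying empty pcDNA3.0 vector (G418 resistance) served as the control line. Intracellular calcium was read with Fluo-4 NW dye following the kit protocol. Human recombinant chemerin was the agonist and test peptide the antagonist. Three independent experiments, mean ± SD.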

GPR1 [3] = assay: Phage clones binding to GPR1 by ELISA; set-up: species or system human; details: versus HEK293 pcDNA cells, Figure 2A
Summary of the method: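 A Ph.D.-7 library (diversity 2.8 × 109) was precleared, then panned for five rounds over stable GPR1-overexpressing HEK293 cells (2 × 10^5/well, seeded 24 h). Eluted clones were serially diluted and incubated with GPR1-overexpressing or empty-vector HEK293 cells. Phage ssDNA was then sequenced.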

PI3K/AKT pathway = assay: Western blot of PI3K/AKT pathway; type: cell-based
GPR1 [4] = assay: Calcium mobilization assay, GPR1-expressing cells; type: cell-based, human; details: Fluo-4 NW, Figure 2D
Summary of the method: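 HEK293 cells stably transfected with human GPR1 (pcDNA3.0 vector, G418 resistance), with empty-vector HEK293 as control, grown in DMEM with 10% FBS. […] Fluo-4 NW dye is used following the kit instructions. Reported as mean ± SD of three independent experiments.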

tumor tissue [5] = assay: Histology/IHC of tumor tissue; type: in vivo, nude BALB/c mice
Summary of the method: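 Xenograft tumors were fixed in 4% PFA overnight, paraffin-embedded and sectioned. Sections were H&E-stained (×200, ×400) or immunostained for Ki-67, PCNA and vimentin using an IHC kit (×200). Groups were test peptide- or scrambled peptide-treated mice.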

MDA-MB-231 cells [6] = assay: Transwell invasion assay, MDA-MB-231; type: cell-based; details: Matrigel-coated Transwell, 48 h, Figure 4
Summary of the method: (§2)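 Cells (2 × 104) were seeded in serum-free medium with serially diluted test peptide or scrambled peptide into Matrigel-coated upper Transwell chambers. The lower chamber held 10% FBS medium as chemoattractant. Incubation ran 48 h at 37°C, 5% CO2. Non-invaded cells were removed. Invaded cells were methanol-fixed for 10 min, stained with hematoxylin for 30 min, and counted. Three independent experiments, mean ± SD.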

MDA-MB-231 cells [7] = assay: Colony formation assay, MDA-MB-231; type: cell-based; details: 1 month of treatment, Figure 3B
Summary of the method: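 MDA-MB-231-tomato cells were seeded at 1 × 10^3 cells/well in 6-well plates. They were exposed to indicated concentrations of test peptide or scrambled peptide. Fluorescent colonies were counted under a fluorescence microscope.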

MDA-MB-231 cells [8] = assay: Transwell migration assay, MDA-MB-231; type: cell-based; details: 0.1 μM to 10 μM, 12 h, Figure 4
Summary of the method: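 Uncoated Transwell chambers were used. MDA-MB-231 cells were placed in the upper chamber in FBS-free medium with test peptide or scrambled peptide. The lower chamber held 10% FBS medium. Incubation ran 12 h at 37°C, 5% CO2. Unmigrated cells were wiped off. Migrated cells were methanol-fixed for 10 min, hematoxylin-stained for 30 min at RT, and counted by inverted microscopy. Three independent experiments, mean ± SD.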

GPR1 [9] = molecular target: T1, GPR1 (Homo sapiens, UniProt P46091); assay: Immunofluorescence colocalization of FITC-LRH7-G5 with GPR1; type: cell-based; details: breast cancer cells; 1 μM FITC-labeled peptide, 2 h at RT, confocal microscopy
T1 sequence (P46091 1-355): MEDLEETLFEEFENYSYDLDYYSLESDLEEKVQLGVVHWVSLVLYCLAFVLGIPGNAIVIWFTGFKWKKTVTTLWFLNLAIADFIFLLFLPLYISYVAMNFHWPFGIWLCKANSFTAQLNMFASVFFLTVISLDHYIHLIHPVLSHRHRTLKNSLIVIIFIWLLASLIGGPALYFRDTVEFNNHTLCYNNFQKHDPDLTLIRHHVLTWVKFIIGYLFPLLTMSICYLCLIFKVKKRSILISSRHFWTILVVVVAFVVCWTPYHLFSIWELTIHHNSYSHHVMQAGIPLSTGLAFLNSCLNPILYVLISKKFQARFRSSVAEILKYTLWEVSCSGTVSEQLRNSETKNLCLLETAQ

[10] = Body weight of nude mice, MDA-MB-231 model; type: in vivo, nude BALB/c mice; details: MDA-MB-231 nude mice; i.p. daily, 25 days; Figure 5F
Summary of the method: (§3)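 Female nude BALB/c mice, 4–6 weeks old, were randomised into five groups. Each received MDA-MB-231-tomato or HCC1937-tomato cells (7 × 106 in 100 μL PBS) s.c. into the left axilla. Serially diluted test peptide or scrambled peptide was given i.p. daily for 25 days. Body weight and tumor size were recorded every 3 days, with volume = length × width² × 0.5. IVIS imaging was done twice weekly. Tumors were weighed at sacrifice.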

HCC1937 cells [11] = assay: MTT cell viability / proliferation, HCC1937; type: cell-based; details: 1 nM–100 μM, 24, 48 or 72 h, 0.04% FBS, Figure 3A
Summary of the method: as §1

MDA-MB-231 cells [12] = assay: Apoptosis by Annexin V/PI flow cytometry; type: cell-based; details: 24, 48 or 72 h, Annexin V-FITC/PI, Figure 3D
Summary of the method: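 MDA-MB-231 cells were grown in DMEM with 10% FBS at 37°C and 5% CO2. They were treated with serial dilutions of test peptide or scrambled peptide, then stained with FITC-Annexin V and PI for flow cytometry. Annexin V+/PI− (early) plus Annexin V+/PI+ (late) cells were scored as apoptotic. Three independent experiments, mean ± SD, one-way ANOVA.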

MDA-MB-231 cells [13] = assay: Cell-cycle distribution by flow cytometry; type: cell-based; details: 24, 48 or 72 h, PI staining, Figure 3C
Summary of the method: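 MDA-MB-231 cells (DMEM, 10% FBS, 37°C, 5% CO2) are treated with serially diluted test peptide for 24, 48 or 72 h. Cells are stained with propidium iodide for 30 min at room temperature in the dark. Flow cytometry gives the percentages in G0/G1, S and G2/M. Mean ± SD of three independent experiments; one-way ANOVA versus control phases.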

HCC1937 cells [14] = assay: Transwell invasion assay, HCC1937; type: cell-based; details: Matrigel-coated Transwell, 48 h, Figure S4
Summary of the method: as §2

HCC1937 cells [15] = assay: Transwell migration assay, HCC1937; type: cell-based; details: 12 h, Figure S4
[16] = Body weight of nude mice, HCC1937 model; type: in vivo, nude BALB/c mice; details: i.p. daily, 25 days, Figure S5E
Summary of the method: as §3

MDA-MB-231 xenograft = MDA-MB-231 xenograft in nude mice; type: in vivo, nude BALB/c mice; details: MDA-MB-231 nude mice; i.p. daily, 25 days; n = 5–6 per group
Summary of the method: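 Female nude BALB/c mice, 4–6 weeks old, receive 7 × 10^6 MDA-MB-231-tomato cells in 100 μL PBS subcutaneously into the left axilla. Serially diluted test peptide or scrambled peptide is injected i.p. daily. Body weight and tumor size are recorded every 3 days, with volume = length × width² × 0.5, and IVIS bioluminescence is imaged twice weekly. Tumors are weighed at sacrifice; mean ± SD.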

HCC1937 xenograft = HCC1937 xenograft in nude mice; type: in vivo, nude BALB/c mice; details: i.p. daily, 25 days, n=5
Summary of the method: as §3

GPR1 [17] = molecular target: T1, GPR1; details: cited from earlier work
[18] = tested on: receptors CMKLR1 and GPR1; details: comparison of the two receptors; cited from earlier work
GPR1 [19] = assay: cAMP assay; type: cell-based, human; details: 10 nM huChemerin, 10 μM forskolin, 30 min at 37°C; mean ± SD, three independent experiments
Summary of the method: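 Stable GPR1-transfected and empty-vector HEK293 cells are seeded at 5 × 10^3 cells/well for 24 h. Cells are then exposed to serial dilutions of test peptide alone, forskolin plus chemerin, or forskolin, chemerin and peptide combined. cAMP is measured with a commercial kit.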

[20] = Gi class of heterotrimeric G proteins

binding affinity of phage clones to GPR1 (GPR1 [3]): highest affinity | colocalization with GPR1 (GPR1 [9]): marked colocalization with GPR1
Substance: MPRLPPA [LRH7-G5]
Bcl-2 level (TNBC cells; apoptosis regulator): decreased | Stat3 level (TNBC cells; apoptosis regulator): decreased | cyclin D level (TNBC cells; cell-cycle-related protein): decreased | MMP-2 level (TNBC cells; invasion-related): decreased | MMP-9 level (TNBC cells; invasion-related): decreased | N-cadherin level (TNBC cells; invasion-related): decreased | Snail level (TNBC cells; invasion-related): decreased | vimentin level (TNBC cells; invasion-related): decreased | cellular apoptosis in tumor (TUNEL) (tumor tissue [1]): increase in cellular apoptosis; also recorded: induces apoptosis in tumors | effect on cell growth (MTT) (MDA-MB-231 cells [2]): significantly suppressed cell growth in a dose-dependent manner | effect on cell growth (MTT) (T47D cells): little effect | effect on calcium mobilization in HEK293 pcDNA cells (HEK293 pcDNA cells): did not affect | effect of peptide in coculture with AKT phosphorylation activator SC-79 (PI3K/AKT pathway; cocultured with SC-79): enhanced by the AKT agonist | effect of peptide in coculture with PI3K inhibitor wortmannin (PI3K/AKT pathway; cocultured with wortmannin): weakened by the PI3K inhibitor | phosphorylation of AKT (PI3K/AKT pathway; immunoblot): significantly decreased | phosphorylation of ERK (PI3K/AKT pathway; immunoblot): significantly decreased | effect on chemerin-induced calcium mobilization (GPR1 [4]): significantly decreased chemerin-induced calcium mobilization | tumor necrosis (H&E) (tumor tissue [5]; H&E staining, Figure 6A): exhibited cellular necrosis | tumor cell growth (Ki-67, PCNA, vimentin staining) (tumor tissue [5]; IHC staining of Ki-67, PCNA, and vimentin, Figure 6B): decreased cell growth | effect on invasion (MDA-MB-231 cells [6]): significantly suppressed | effect on colony formation (MDA-MB-231 cells [7]): validated by colony formation assays | effect on migration (MDA-MB-231 cells [8]): significantly suppressed; also recorded: decreased migration | mean body weight [10]: did not change significantly | effect on cell growth (MTT) (HCC1937 cells [11]): significantly suppressed cell growth in a dose-dependent manner | induction of apoptosis (MDA-MB-231 cells [12]): induced their apoptosis | cell-cycle arrest (MDA-MB-231 cells [13]): arrested MDA-MB-231 cells at the G0/G1 phase boundary | effect on invasion (HCC1937 cells [14]): significantly suppressed | effect on migration (HCC1937 cells [15]): significantly suppressed | body weight [16]: did not affect body weight | tumor burden (MDA-MB-231 xenograft): reduced the tumor burden in a dose-dependent manner | tumor volume (HCC1937 xenograft; compared with control group): markedly decreased | tumor weight (HCC1937 xenograft; compared with control group): markedly decreased | tumor growth (HCC1937 xenograft; dose-dependent, bioluminescence): substantially suppressed tumor growth | tumor burden (HCC1937 xenograft): reduced the tumor burden in a dose-dependent manner

Substance: chemerin: human recombinant chemerin, R&D Systems; chemokine-like adipokine, GPR1 ligand
cAMP accumulation on GPR1 activation (GPR1 [17]; [20]): inhibition of cyclic adenosine monophosphate (cAMP) accumulation | p42-p44 MAP kinases phosphorylation on GPR1 activation (GPR1 [17]; [20]): phosphorylation of the p42-p44 MAP kinases | intracellular calcium release on GPR1 activation (GPR1 [17]): intracellular calcium release | binding affinities for CMKLR1 and GPR1 [18]: similar | effect on forskolin-induced cAMP release (GPR1 [19]): suppressed forskolin-induced cAMP release
